In ChEMBL document CHEMBL1149761, “New triazole and triazolothiadiazine derivatives as possible antimicrobial agents” (2008):
≈ marks a conversion by molar mass, not a printed value.

What was measured:
Candida albicans = assay: Antifungal activity against Candida albicans isolate by broth dilution antifungal susceptibility test; type: functional
How it was run: (§1)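 Clinical Candida isolates obtained from Osmangazi University, Faculty of Medicine. Tested by the microbroth dilution method alongside bacterial strains.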

Nakaseomyces glabratus = assay: Antifungal activity against Candida glabrata isolate by broth dilution antifungal susceptibility test; type: functional; how it was run: as §1
Salmonella typhimurium = assay: Antibacterial activity against Salmonella Typhimurium NRRL B-4420 by microdilution broth susceptibility assay; type: functional, Salmonella enterica subsp. enterica serovar Typhimurium; conditions: Salmonella enterica
Proteus vulgaris = assay: Antibacterial activity against Proteus vulgaris NRRL B-123 by microdilution broth susceptibility assay; type: functional
Staphylococcus aureus = assay: Antibacterial activity against Staphylococcus aureus NRRL B-767 by microdilution broth susceptibility assay; type: functional
Micrococcus luteus = assay: Antibacterial activity against Micrococcus luteus NRLL B-4375 by microdilution broth susceptibility assay; type: functional
Bacillus cereus = assay: Antibacterial activity against Bacillus cereus NRRL B-3711 by microdilution broth susceptibility assay; type: functional
Escherichia coli = assay: Antibacterial activity against Escherichia coli NRRL B-3704 by microdilution broth susceptibility assay; type: functional

MIC (Candida albicans) | MIC (Nakaseomyces glabratus) | MIC (Salmonella typhimurium) | MIC (Proteus vulgaris) | MIC (Staphylococcus aureus) | MIC (Micrococcus luteus) | MIC (Bacillus cereus) | MIC (Escherichia coli) | Compound
125 µg/mL (≈ 340 µM) | 250 µg/mL (≈ 680 µM) | 62.5 µg/mL (≈ 170 µM) | 125 µg/mL (≈ 340 µM) | 125 µg/mL (≈ 340 µM) | 62.5 µg/mL (≈ 170 µM) | 250 µg/mL (≈ 680 µM) | 125 µg/mL (≈ 340 µM) | S=c1[nH]nc(Cc2c[nH]c3ccccc23)n1/N=C/c1ccc(Cl)cc1
125 µg/mL (≈ 320 µM) | 125 µg/mL (≈ 320 µM) | 250 µg/mL (≈ 640 µM) | 125 µg/mL (≈ 320 µM) | 125 µg/mL (≈ 320 µM) | 125 µg/mL (≈ 320 µM) | 250 µg/mL (≈ 640 µM) | 125 µg/mL (≈ 320 µM) | O=[N+]([O-])c1ccc(C2=Nn3c(Cc4c[nH]c5ccccc45)nnc3SC2)cc1
250 µg/mL (≈ 720 µM) | 125 µg/mL (≈ 360 µM) | 125 µg/mL (≈ 360 µM) | 62.5 µg/mL (≈ 180 µM) | 125 µg/mL (≈ 360 µM) | 62.5 µg/mL (≈ 180 µM) | 125 µg/mL (≈ 360 µM) | 250 µg/mL (≈ 720 µM) | Cc1ccc(/C=N/n2c(Cc3c[nH]c4ccccc34)n[nH]c2=S)cc1
 |  | 0.97 µg/mL (≈ 3 µM) | 0.97 µg/mL (≈ 3 µM) | 62.5 µg/mL (≈ 193 µM) | 1.95 µg/mL (≈ 6.03 µM) | 125 µg/mL (≈ 387 µM) | 62.5 µg/mL (≈ 193 µM) | O=C(N[C@H](CO)[C@H](O)c1ccc([N+](=O)[O-])cc1)C(Cl)Cl [CHLORAMPHENICOL]
125 µg/mL (≈ 322 µM) | 250 µg/mL (≈ 644 µM) | 12.5 µg/mL (≈ 32.2 µM) | 125 µg/mL (≈ 322 µM) | 250 µg/mL (≈ 644 µM) | 62.5 µg/mL (≈ 161 µM) | 125 µg/mL (≈ 322 µM) | 125 µg/mL (≈ 322 µM) | CN(C)c1ccc(C2=Nn3c(Cc4c[nH]c5ccccc45)nnc3SC2)cc1
125 µg/mL (≈ 330 µM) | 125 µg/mL (≈ 330 µM) | 125 µg/mL (≈ 330 µM) | 125 µg/mL (≈ 330 µM) | 250 µg/mL (≈ 661 µM) | 125 µg/mL (≈ 330 µM) | 250 µg/mL (≈ 661 µM) | 125 µg/mL (≈ 330 µM) | O=[N+]([O-])c1ccc(/C=N/n2c(Cc3c[nH]c4ccccc34)n[nH]c2=S)cc1
125 µg/mL (≈ 362 µM) | 125 µg/mL (≈ 362 µM) | 62.5 µg/mL (≈ 181 µM) | 62.5 µg/mL (≈ 181 µM) | 62.5 µg/mL (≈ 181 µM) | 62.5 µg/mL (≈ 181 µM) | 125 µg/mL (≈ 362 µM) | 250 µg/mL (≈ 724 µM) | c1ccc(C2=Nn3c(Cc4c[nH]c5ccccc45)nnc3SC2)cc1

Continued, molecule first:

Compound | MIC (Candida albicans) | MIC (Nakaseomyces glabratus) | MIC (Salmonella typhimurium) | MIC (Proteus vulgaris) | MIC (Staphylococcus aureus) | MIC (Micrococcus luteus) | MIC (Bacillus cereus) | MIC (Escherichia coli)
CC(=O)N1CCN(c2ccc(OCC3COC(Cn4ccnc4)(c4ccc(Cl)cc4Cl)O3)cc2)CC1 (stereo not drawn) [KETOCONAZOLE] | 62.5 µg/mL (≈ 118 µM) | 62.5 µg/mL (≈ 118 µM) |  |  |  |  |  | 
S=c1[nH]nc(Cc2c[nH]c3ccccc23)n1/N=C/c1ccccc1 | 125 µg/mL (≈ 375 µM) | 125 µg/mL (≈ 375 µM) | 62.5 µg/mL (≈ 187 µM) | 62.5 µg/mL (≈ 187 µM) | 125 µg/mL (≈ 375 µM) | 250 µg/mL (≈ 750 µM) | 250 µg/mL (≈ 750 µM) | 125 µg/mL (≈ 375 µM)
Cc1ccc(C2=Nn3c(Cc4c[nH]c5ccccc45)nnc3SC2)cc1 | 250 µg/mL (≈ 695 µM) | 62.5 µg/mL (≈ 174 µM) | 62.5 µg/mL (≈ 174 µM) | 125 µg/mL (≈ 348 µM) | 125 µg/mL (≈ 348 µM) | 62.5 µg/mL (≈ 174 µM) | 250 µg/mL (≈ 695 µM) | 125 µg/mL (≈ 348 µM)
CN(C)c1ccc(/C=N/n2c(Cc3c[nH]c4ccccc34)n[nH]c2=S)cc1 | 250 µg/mL (≈ 664 µM) | 250 µg/mL (≈ 664 µM) | 62.5 µg/mL (≈ 166 µM) | 125 µg/mL (≈ 332 µM) | 250 µg/mL (≈ 664 µM) | 125 µg/mL (≈ 332 µM) | 125 µg/mL (≈ 332 µM) | 125 µg/mL (≈ 332 µM)
Clc1ccc(C2=Nn3c(Cc4c[nH]c5ccccc45)nnc3SC2)cc1 | 125 µg/mL (≈ 329 µM) | 250 µg/mL (≈ 658 µM) | 125 µg/mL (≈ 329 µM) | 250 µg/mL (≈ 658 µM) | 125 µg/mL (≈ 329 µM) | 62.5 µg/mL (≈ 165 µM) | 125 µg/mL (≈ 329 µM) | 125 µg/mL (≈ 329 µM)
